Experimental data as given in ChEMBL document CHEMBL4834436, “Discovery of the S1P2 Antagonist GLPG2938 (1-[2-Ethoxy-6-(trifluoromethyl)-4-pyridyl]-3-[[5-methyl-6-[1-methyl-3-(trifluoromethyl)pyrazol-4-yl]pyridazin-3-yl]methyl]urea), a Preclinical Candidate for the Treatment of Idiopathic Pulmonary Fibrosis” (J Med Chem, 2021).

Legend:
[1] = target: T1, Sphingosine 1-phosphate receptor 2 (Homo sapiens, UniProt O95136); experiment: Antagonist activity at human S1P2 receptor expressed in CHO cells assessed as EC80 S1P-induced calcium flux measured for 3 mins by fluorescence assay; assay type: functional, cell-based
T1 sequence (O95136 whole entry): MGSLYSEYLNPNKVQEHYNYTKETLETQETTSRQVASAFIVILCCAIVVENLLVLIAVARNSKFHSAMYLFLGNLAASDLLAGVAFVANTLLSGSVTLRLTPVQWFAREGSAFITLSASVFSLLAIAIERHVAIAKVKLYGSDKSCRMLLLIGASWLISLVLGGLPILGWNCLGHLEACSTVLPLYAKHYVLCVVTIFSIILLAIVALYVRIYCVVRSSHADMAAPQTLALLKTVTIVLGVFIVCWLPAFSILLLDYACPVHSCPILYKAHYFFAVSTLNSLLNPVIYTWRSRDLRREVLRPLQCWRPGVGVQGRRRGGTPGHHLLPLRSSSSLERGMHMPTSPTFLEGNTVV
In short: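 Same dye-loaded, starved human S1P2-CHO cells; after agonist readout, 15 min at 37 °C, then stimulated with S1P at EC80, fluorescence read 3 min. Max/baseline ratio normalized to vehicle and S1P EC80. 10-point 1/3 dilutions from 20 μM final; IC50 derived; geometric mean of ≥2 runs.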

[2] = target: T1, Sphingosine 1-phosphate receptor 2; experiment: Antagonist activity at recombinant human S1P2 receptor expressed in CHO cells assessed as EC80 S1P-induced activation incubated for 4 hrs in presence of [35S]GTPgammaS by Topcount reader; assay type: functional, cell-based
In short: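 Membranes from stable lines overexpressing recombinant human S1P2, preincubated with PVT-WGA SPA beads, mixed with compound serial dilutions, [35S]GTPγS and S1P at EC80. Incubated 4 h at room temperature, centrifuged, scintillation counted. Antagonist mode; IC50 as geometric mean of ≥2 runs.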

[3] = target: T1, Sphingosine 1-phosphate receptor 2; experiment: Antagonist activity at recombinant human S1P2 receptor in HFL1 cells assessed as inhibition of EC80 S1P-induced IL8 release incubated for 16 to 24 hrs in absence of HSA by ELISA; assay type: functional, cell-based
In short: (§1)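 HFL-1 lung fibroblasts seeded in 96- or 384-well plates, then medium replaced by starvation medium with 1% heat-inactivated FBS, ±1.95% HSA (2% HSA condition), 16–24 h. 10-point 1/3 dilutions, 30 μM top final, 1 h, then S1P at EC80 (without HSA: 1 μM 96-well or 0.5 μM 384-well; with HSA: 5 or 2 μM).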

[4] = Intrinsic clearance unbound in mouse liver microsomes at 1 uM […] by LC-MS/MS analysis; assay type: ADME, Microsome
[5] = target: T1, Sphingosine 1-phosphate receptor 2; experiment: Antagonist activity at recombinant human S1P2 receptor in HFL1 cells assessed as inhibition of EC80 S1P-induced IL8 release incubated for 16 to 24 hrs in presence of 2% HSA by ELISA; assay type: functional, cell-based; in short: as §1
[6] = target: T1, Sphingosine 1-phosphate receptor 2; experiment: Antagonist activity at recombinant human S1P2 receptor in HFL1 cells assessed as inhibition of EC80 S1P-induced IL8 release measured as unbound concentration incubated for 16 to 24 hrs in presence of 2% HSA by ELISA; assay type: functional, cell-based; conditions: filed as antagonist, time 16-24 hrs
In short: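 IL8 IC50 from the 2% HSA condition converted to free IC50 = IC50 × fu,medium, where fu,medium is estimated from human plasma protein binding fraction unbound and the serum percentage used in the assay.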

[7] = Intrinsic clearance unbound in human liver microsomes at 1 uM […] by LC-MS/MS analysis; assay type: ADME, Microsome
[8] = target: T1, Sphingosine 1-phosphate receptor 2; experiment: Agonist activity at human S1P2 receptor expressed in CHO cells assessed as calcium flux measured for 3 mins by fluorescence assay; assay type: functional, cell-based; conditions: read-out: IC50 (the source's name)
In short: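 CHO cells stably overexpressing human S1P2, seeded overnight at 37 °C/5% CO2, washed and starved 1 h in F-12 with 0.1% fatty-acid-free BSA, loaded with Fluo 8 dye with 5 mM probenecid. Compound added, fluorescence read 3 min; max/baseline ratio normalized to vehicle and S1P EC100. 10-point 1/3 dilutions from 23.3 μM final; EC50 derived; geometric mean of ≥2 runs.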

SMILES	IC50 [1]	IC50 [2]	IC50 [3]	CL free [4]	IC50 [5]	fIC50 [6]	CL free [7]	EC50 [8]	IC50 ([2]; cho)
Cc1cc(CNc2nc3cc(Cl)c(Cl)cc3[nH]2)ncc1-c1cn(C)nc1C	0.009 µM	0.43 µM	0.43 nM	2580 mL/min/kg					
Cc1cc(CNC(=O)Nc2cc(C(F)(F)F)nc(OCCO)c2C)nnc1-c1cn(C)nc1C(F)(F)F	84 µM	169 µM	160 nM	91.7 mL/min/kg	0.256 µM	5.4 nM			
COCCOc1cc(NC(=O)NCc2cc(C)c(-c3cn(C)nc3C(F)(F)F)nn2)cc(Cl)n1	412 µM	640 µM	640 nM	317 mL/min/kg	3.22 µM		< 23.3 mL/min/kg		
Cc1cc(CO)nc(NNC(=O)Nc2cc(Cl)nc(Cl)c2)c1	> 6.6 µM	31 µM						> 23 µM	
Cc1cc(C#N)nc(NNC(=O)Nc2cc(Cl)nc(Cl)c2)c1	> 6.6 µM							> 23 µM	
CCOc1nc(C)cc(NC(=O)NCc2cc(C)c(-c3cn(C)nc3C(F)(F)F)nn2)c1C#N	> 20 µM	> 20000 µM	> 20000 nM	2270 mL/min/kg	> 30 µM				
Cc1cc(NNC(=O)Nc2cc(Cl)nc(Cl)c2)nc(C(=O)N(C)C)c1	> 19 µM							> 23 µM	
Cc1cc(NNC(=O)Nc2cc(Cl)nc(Cl)c2)ncc1-c1ccn(C)n1	4 µM	9.3 µM						> 23 µM	
Cc1cc(NNC(=O)Nc2cc(Cl)nc(Cl)c2)ncc1N(C)C	3.6 µM	5.3 µM						> 23 µM	
CCOc1cc(NC(=O)NCc2cc(C)c(-c3cn(C)nc3C(F)(F)F)nn2)cc(C#N)n1	11 µM	35 µM	35 nM	< 105 mL/min/kg	0.067 µM	3 nM	< 28.3 mL/min/kg		
CCOc1cc(NC(=O)NCc2cc(C)c(Nc3cn(C)nc3C)cn2)cc(C(F)(F)F)n1	0.012 µM	55 µM	55 nM	867 mL/min/kg			267 mL/min/kg		
Cc1cc(CNC(=O)c2cc3c(Cl)nc(Cl)cc3[nH]2)ncc1-c1cn(C)nc1C	0.89 µM	1.3 µM	1.3 nM	633 mL/min/kg					
Cc1cc(NNC(=O)Nc2cc(Cl)nc(Cl)c2)nc(-c2cnn(C)c2)c1	> 2.1 µM	3.1 µM						> 23 µM	
CCOc1nc(Cl)cc(NC(=O)NCc2cc(C)c(-c3cn(C)nc3C(F)(F)F)nn2)c1C	8.8 µM	15 µM	15 nM	< 533 mL/min/kg	0.032 µM	0.16 nM	< 127 mL/min/kg		
Cc1cc(CNC(=O)Nc2cc(Cl)nc(Cl)c2)ncc1-c1cn(C)nc1C	0.3 µM	0.77 µM	0.77 nM	200 mL/min/kg					
CCOc1cc(NC(=O)NCc2cc(C)c(-c3cn(C)nc3C(F)(F)F)nn2)cc(C)n1	54 µM	242 µM	242 nM	< 58.3 mL/min/kg	0.194 µM	15 nM	< 15 mL/min/kg		

SMILES	IC50 [1]	IC50 [2]	IC50 [3]	CL free [4]	IC50 [5]	fIC50 [6]	CL free [7]	EC50 [8]	IC50 ([2]; cho)
CCOc1cc(NC(=O)NCc2cc(C)c(N3CC(C)OC(C)C3)cn2)cc(Cl)n1 (configuration not stated)	0.016 µM	105 µM	105 nM	500 mL/min/kg			125 mL/min/kg		
Cc1cc(NNC(=O)Nc2cc(Cl)nc(Cl)c2)nc(C(=O)N(C)C2CC2)c1	> 20 µM							> 23 µM	
Cc1cc(CNC(=O)Nc2cc(Cl)cc(Cl)c2)ncc1-c1cn(C)nc1C	0.16 µM	0.3 µM	0.3 nM	2650 mL/min/kg					
Cc1cc(NNC(=O)Nc2cc(Cl)nc(Cl)c2)ncc1C#N	6 µM	7 µM						> 23 µM	
Cc1cc(CNC(=O)c2cc(Cl)nc(Cl)c2)ncc1-c1cn(C)nc1C	> 19 µM	> 100 µM	> 100 nM	85 mL/min/kg					
Cc1cc(CNC(=O)Cc2ccc(Cl)c(Cl)c2)ncc1-c1cn(C)nc1C	> 19 µM			3770 mL/min/kg					Not Active
CCOc1nc(C)cc(NC(=O)NCc2cc(C)c(-c3cn(C)nc3C(F)(F)F)nn2)c1Cl	8.7 µM	26 µM	26 nM	250 mL/min/kg	0.049 µM	0.55 nM	< 25 mL/min/kg		
Cc1cc(CNC(=O)c2cc3c(Cl)cc(Cl)cc3[nH]2)ncc1-c1cn(C)nc1C	0.11 µM	0.61 µM	0.61 nM	> 783 mL/min/kg					
Cc1cc(NNC(=O)Nc2cc(Cl)nc(Cl)c2)nc(-c2ccc(F)cc2)c1	1.3 µM	6.2 µM						> 23 µM	
CCOc1nc(C#N)cc(NC(=O)NCc2cc(C)c(-c3cn(C)nc3C(F)(F)F)nn2)c1C	7.1 µM	24 µM	24 nM	< 163 mL/min/kg	0.017 µM	0.19 nM	< 35 mL/min/kg		
Cc1cc(CNC(=O)Nc2cc(Cl)nc(OCC(F)F)c2)nnc1-c1cn(C)nc1C(F)(F)F	7.2 µM	36 µM	36 nM	< 167 mL/min/kg	0.071 µM	1.3 nM	< 50 mL/min/kg		
CCOc1cc(NC(=O)NCc2cc(C)c(-c3cn(C)nc3C)cn2)cc(Cl)n1	0.04 µM	0.32 µM	0.032 nM	700 mL/min/kg				4.7 µM	
Cc1cc(CNC(=O)Nc2cc(OCCN(C)C)nc(C(F)(F)F)c2)nnc1-c1cn(C)nc1C(F)(F)F	2140 µM	> 10000 µM	> 10000 nM	< 90 mL/min/kg			23.3 mL/min/kg		
Cc1cc(NNC(=O)Nc2cc(Cl)nc(Cl)c2)nc(C(=O)NC2CC2)c1	4.5 µM							> 23 µM	
Cc1cc(CNC(=O)Nc2cc(OCC(O)CO)nc(C(F)(F)F)c2)nnc1-c1cn(C)nc1C(F)(F)F (configuration not stated)	> 6.61 µM	> 11000 µM	> 11000 nM	< 76.7 mL/min/kg	> 10 µM		31.7 mL/min/kg		
CCOc1nc(Cl)cc2nc(NCc3cc(C)c(-c4cn(C)nc4C)cn3)[nH]c12	0.033 µM	2.25 µM	2.25 nM	1370 mL/min/kg					
